Columns and labels:
Type in all cases: functional, cell-based
SMMC-7721 = test: Cytotoxicity against human SMMC7721 cells after 48 hrs by MTT assay
Method in brief: (§1)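 Cells grown in RPMI-1640 or DMEM with 10% FBS at 37 °C under 5% CO2. Adherent lines (A-549, MCF-7, SMMC-7721, SW480) were left to attach for 12 h before dosing; suspension HL-60 was seeded just before dosing at 1 × 10^5 cells/mL. Compounds were given in DMSO at 0.0625, 0.32, 1.6, 8 and 40 µmol, in triplicate, for 48 h. Read-out by MTT; cisplatin and vinorelbine were positive controls.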

A549 = test: Cytotoxicity against human A549 cells after 48 hrs by MTT assay; method in brief: as §1
SW480 = test: Cytotoxicity against human SW480 cells after 48 hrs by MTT assay; method in brief: as §1
HL-60 = test: Cytotoxicity against human HL60 cells after 48 hrs by MTT assay; method in brief: as §1
MCF7 = test: Cytotoxicity against human MCF7 cells after 48 hrs by MTT assay; method in brief: as §1

With `CC[C@]12C=CCN3CCc4c(n(c5ccccc45)[C@@H](c4ccc5c(c4)[C@@]46CCN7CC=C[C@@]8(C[C@@H](C(=O)OC)[C@]4(N5)[C@@H]8C)[C@H]76)C1)[C@@H]32` the IC50 (SMMC-7721) was 3.2 µmol, the IC50 (A549) was 4.8 µmol and the IC50 (SW480) was 1.4 µmol. For the same compound, the IC50 (HL-60) was 1.1 µmol and the IC50 (MCF7) was 2.9 µmol.
In the case of `CC[C@]12C=CCN3CCc4c(n(c5ccccc45)[C@@H](OC)C1)[C@@H]32`, the IC50 (SMMC-7721) is reported as 22.1 µmol, the IC50 (A549) is reported as greater than 40 µmol and the IC50 (SW480) is reported as 32.2 µmol. It also gave an IC50 (HL-60) of 15.9 µmol and an IC50 (MCF7) of 29.3 µmol.
Work on `CC[C@]12C=CCN3CC[C@]4(C(=C(C(=O)OC)C1)Nc1cc(OC)ccc14)[C@@H]32` yielded an IC50 (SMMC-7721) of 13.1 µmol, an IC50 (A549) of 12.8 µmol and an IC50 (SW480) of 12.7 µmol. It also gave an IC50 (HL-60) of 0.2 µmol and an IC50 (MCF7) of 2.1 µmol.
In the case of `CC[C@]12C=CCN3CC[C@]4(C(=C(C(=O)OC)C1)Nc1cc5c(cc14)[C@@H]1[C@H](O5)[C@@H](O)[C@@]4(CC)CC(C(=O)OC)=C5Nc6ccccc6[C@@]56CCN1[C@@H]46)[C@@H]32` [MELODININE K], the IC50 (SMMC-7721) is reported as 3 µmol, the IC50 (A549) is reported as 5 µmol and the IC50 (SW480) is reported as 5.7 µmol. The IC50 (HL-60) was 0.1 µmol and the IC50 (MCF7) was 2.7 µmol.
Work on `COC(=O)[C@@H]1C[C@@]23C=CCN4CC[C@@]5(c6ccccc6N[C@]15[C@@H]2C)[C@@H]43` [VINDOLININE] yielded an IC50 (SMMC-7721) of 20.7 µmol, an IC50 (A549) of 26.3 µmol and an IC50 (SW480) of 15.2 µmol. For the same compound, the IC50 (HL-60) was 6.8 µmol and the IC50 (MCF7) was 21.9 µmol.
Work on `CCC1=C[C@@H]2CN(C1)Cc1c([nH]c3ccccc13)[C@@](C(=O)OC)(c1cc3c(cc1OC)N(C)[C@H]1[C@@](O)(C(=O)OC)[C@H](OC(C)=O)[C@]4(CC)C=CCN5CC[C@]31[C@@H]54)C2` [VINORELBINE] yielded an IC50 (SMMC-7721) of 4.7 µmol, an IC50 (A549) of 26.1 µmol and an IC50 (SW480) greater than 40 µmol. It also gave an IC50 (HL-60) of less than 0.06 µmol and an IC50 (MCF7) of 17.2 µmol.

— ChEMBL document CHEMBL1165931, “Cytotoxic indole alkaloids from Melodinus tenuicaudatus” (J Nat Prod, 2010)
